Laboratory results taken from ChEMBL document CHEMBL1143300, “Synthesis and activity evaluation of benzoylurea derivatives as potential antiproliferative agents” (Bioorg Med Chem Lett, 2009).
pIC50: −log10 of the molar value. Values belong to the compound of their own block, whether it stands above or below them. Calls of active or inactive are those of the source. The rule behind the calls is not given here.

What was measured:
Type in all cases: functional, cell-based
CCRF-CEM [1] = assay: Antiproliferative activity against human CEM cells after 72 hrs by MTT assay
How it was run: (§1)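 MTT read-out of tumour cell proliferation after 72 h of drug exposure. IC50 is the drug concentration giving 50% inhibition of proliferation. Each experiment was repeated three times under identical conditions.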

Bel-7402 = assay: Antiproliferative activity against human Bel7402 cells after 72 hrs by MTT assay; settings: Bel-7402, 72 h; how it was run: as §1
HepG2 = assay: Antiproliferative activity against human HepG2 cells after 72 hrs by MTT assay; settings: HepG2, 72 h; how it was run: as §1
SMMC-7721 = assay: Antiproliferative activity against human SMMC7721 cells after 72 hrs by MTT assay; settings: SMMC-7721, 72 h; how it was run: as §1
CCRF-CEM [2] = assay: Effect on necrosis-mediated morphological changes in human CEM cells assessed as destruction of cytoplasm and nucleic membrane at IC75 after 12 hrs by Giemsa staining
How it was run: (§2)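 After 12 h of drug incubation, CEM cells were spun onto slides by cytospin, air-dried, fixed with methanol and Giemsa-stained. Morphology was examined at 400× magnification.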

CCRF-CEM [3] = assay: Effect on apoptosis-mediated morphological changes in human CEM cells at 3.2 uM after 12 hrs by Giemsa staining; how it was run: as §2
CCRF-CEM [4] = assay: Cell cycle arrest in human CEM cells assessed as accumulation at G2/M phase at 0.69 uM after 12 hrs by flow cytometry
How it was run: (§3)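 CEM cells were left untreated or drug-exposed for 12 h at 37 °C, then collected, fixed in methanol and DNA-stained with a fluorescent dye. Cell-cycle distribution was read by flow cytometry using a conventional cell cycle protocol, with untreated cells as reference.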

CCRF-CEM [5] = assay: Effect on necrosis-mediated morphological changes in human CEM cells assessed as destruction of cytoplasm and nucleic membrane at 0.69 uM after 12 hrs by Giemsa staining; how it was run: as §2
CCRF-CEM [6] = assay: Cell cycle arrest in human CEM cells assessed as accumulation at G2/M phase at 3.2 uM after 12 hrs by flow cytometry; settings: 0.1 uM, in the assay text read “0.1 uM” for “3.2 uM”; how it was run: as §3
CCRF-CEM [7] = assay: Cell cycle arrest in human CEM cells assessed as accumulation at G2/M phase at 0.1 uM after 12 hrs by flow cytometry; how it was run: as §3

Compound: COc1cc(NC(=O)NC(=O)c2cccc(NC(=O)C(C)Br)c2)cc(OC)c1OC (configuration not stated)
- pIC50 (CCRF-CEM [1]): 5.88

Compound: NC(=O)NC(=O)/C=C/c1cccc(NC(=O)CBr)c1
- pIC50 (CCRF-CEM [1]): 5.86

Compound: NC(=O)NC(=O)Cc1cccc(NC(=O)CCl)c1
- pIC50 (CCRF-CEM [1]): 4.90

Compound: CNC(=O)NC(=O)c1cccc(NC(=O)CCl)c1
- pIC50 (CCRF-CEM [1]): 5.04

Compound: O=C(CBr)Nc1cccc(C(=O)NC(=O)Nc2ccc3c(c2)OCO3)c1
- pIC50 (CCRF-CEM [1]): 5.82

Compound: COc1cc(NC(=O)NC(=O)c2cccc(NC(=O)CBr)c2)cc(OC)c1OC
- pIC50 (CCRF-CEM [1]): 6.48
- pIC50 (Bel-7402): 5.85
- pIC50 (HepG2): 6.09
- pIC50 (SMMC-7721): 6.17
- Activity (CCRF-CEM [4]): inactive
- Activity (CCRF-CEM [5]): Active

Compound: CC(Br)C(=O)Nc1cccc(CC(=O)NC(N)=O)c1 (configuration not stated)
- pIC50 (CCRF-CEM [1]): < 4.70

Compound: O=C(CBr)Nc1cccc(C(=O)NC(=O)Nc2ccccc2)c1
- pIC50 (CCRF-CEM [1]): 5.30

Compound: CNC(=O)NC(=O)c1cccc(NC(=O)C(C)Cl)c1 (configuration not stated)
- pIC50 (CCRF-CEM [1]): < 4.70

Compound: CC[C@]1(O)C[C@H]2CN(CCc3c([nH]c4ccccc34)[C@@](C(=O)OC)(c3cc4c(cc3OC)N(C=O)[C@H]3[C@@](O)(C(=O)OC)[C@H](OC(C)=O)[C@]5(CC)C=CCN6CC[C@]43[C@@H]65)C2)C1 [VINCRISTINE]
- pIC50 (Bel-7402): 7.40
- pIC50 (SMMC-7721): 4.28
- Activity (CCRF-CEM [6]): Active
- Activity (CCRF-CEM [7]): Active

Compound: CNC(=O)NC(=O)c1cccc(NC(=O)CBr)c1
- pIC50 (CCRF-CEM [1]): 5.50

The next lines start with results.

- pIC50 (CCRF-CEM [1]): 4.92
Compound: CC(Br)C(=O)Nc1cccc(C(=O)NC(=O)Nc2ccc3c(c2)OCO3)c1 (configuration not stated)

- pIC50 (CCRF-CEM [1]): < 4.70
Compound: CC(Br)C(=O)Nc1cccc(C(=O)NC(=O)Nc2ccccc2)c1 (configuration not stated)

- pIC50 (CCRF-CEM [1]): 6.15
- pIC50 (Bel-7402): 5.92
- pIC50 (HepG2): 6.05
- pIC50 (SMMC-7721): 6.03
Compound: O=C(CBr)Nc1cccc(C(=O)NC(=O)Nc2ccccn2)c1
- Activity (CCRF-CEM [2]): Active

- pIC50 (CCRF-CEM [1]): 5.03
Compound: CNC(=O)NC(=O)c1cccc(NC(=O)C(C)Br)c1 (configuration not stated)

- pIC50 (Bel-7402): 5.95
- pIC50 (HepG2): 5.92
- pIC50 (SMMC-7721): 5.03
Compound: CC(Br)C(=O)Nc1cccc(C(=O)NC(N)=O)c1 (configuration not stated)
- Activity (CCRF-CEM [3]): Active

- pIC50 (CCRF-CEM [1]): 5.21
Compound: CC(Br)C(=O)Nc1cccc(C(=O)NC(=O)Nc2ccccn2)c1 (configuration not stated)
